Activity calls are given as the source filed them. The rule behind the calls is not given here.
Experiments:
[1] = system: HepG2; test: Reduction of glucose consumption in insulin-resistant human HepG2 cells at 10 uM after 24 hrs by glucose oxidase method; type: functional, cell-based
In short: (§1)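 HepG2 cells in DMEM (22.2 mM glucose) with 10% FBS, exposed to 0.1 μM insulin from plating for 2 days. At confluence, given fresh 22.2 mM glucose DMEM with test agents for 24 h. Medium glucose measured by glucose oxidase. Consumption = blank minus remaining glucose, normalized to MTT. Three independent experiments.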

[2] = system: HepG2; test: Reduction of glucose consumption in insulin-resistant human HepG2 cells at 10 uM after 24 hrs by glucose oxidase method in presence of 0.1 uM of insulin; type: functional, cell-based; in short: as §1
[3] = system: 3T3-L1; test: Down-regulation of […] expression in mouse 3T3L1 cells at 10 uM after 24 hrs by ELISA; type: functional
In short: (§2)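 3T3-L1 preadipocytes grown to 2 days post-confluence. Differentiated with 0.5 mM IBMX, 0.25 μM dexamethasone and 1 μg/mL insulin for 2 days, then insulin alone for 2 days, then 10% FBS DMEM. On day 12, treated 24 h; secreted adiponectin and leptin measured by ELISA. Three independent experiments.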

[4] = system: 3T3-L1; test: Up-regulation of adiponectin expression in mouse 3T3L1 cells at 10 uM after 24 hrs by ELISA; type: functional; in short: as §2
[5] = system: HepG2; test: Reduction of glucose consumption in insulin-resistant human HepG2 cells at 10 uM after 24 hrs by glucose oxidase method in presence of 22.2 mM of glucose; type: functional, cell-based; in short: as §1

Row | Structure (SMILES) | Activity [1] | Activity [2] | Activity [3] | Activity [4] | Activity [5]
1 | O=C1NC(=O)C(=Cc2ccc(C(=O)N3CCC(Nc4cc([N+](=O)[O-])ccn4)CC3)cc2)C(=O)N1 | inactive | inactive |  |  | 
2 | O=C1NC(=O)C(=Cc2ccc(OC3CCN(c4ncccc4C(F)(F)F)CC3)cc2)C(=O)N1 |  | Active | inactive | Active | Active
3 | COc1cc(OC2CCN(c3ncccc3C#N)CC2)cc(OC)c1C=C1C(=O)NC(=S)NC1=O | inactive | inactive |  |  | 
4 | O=C1NC(=O)C(=Cc2ccc(OC3CCN(C(=O)c4cccc(C(F)(F)F)c4)CC3)cc2)C(=O)N1 |  | Active | inactive | Active | Active
5 | O=C1NC(=O)C(=Cc2ccc(OC3CCN(C(=O)c4ccccn4)CC3)cc2)C(=O)N1 | inactive | inactive |  |  | 
6 | O=C1NC(=O)C(=Cc2ccc(C(=O)NC3CCN(c4ccc([N+](=O)[O-])cn4)CC3)cc2)C(=O)N1 |  | Active |  |  | Active
7 | N#Cc1cccnc1N1CCC(Oc2ccc(C=C3C(=O)NC(=O)NC3=O)cc2)CC1 | inactive | inactive |  |  | 
8 | O=C1NC(=O)C(=Cc2ccc(CNC3CCN(c4ccc([N+](=O)[O-])cn4)CC3)cc2)C(=O)N1 | inactive | inactive |  |  | 
9 | CN(CCOc1ccc(CC2SC(=O)NC2=O)cc1)c1ccccn1 (centres undefined) [ROSIGLITAZONE] |  | Active | 118.8 pg/mL | 236 pg/mL | Active
10 | O=C1NC(=O)C(=Cc2ccc(OC3CCN(C(=O)c4cccnc4)CC3)cc2)C(=O)N1 | inactive | inactive |  |  | 
11 | O=C1NC(=O)C(=Cc2ccc(OC3CCN(C(=O)c4ccc(OC(F)F)cc4)CC3)cc2)C(=O)N1 | inactive | inactive |  |  | 
12 | CS(=O)(=O)N(Cc1ccc(C=C2C(=O)NC(=O)NC2=O)cc1)C1CCN(C(=O)c2cccc(OC(F)(F)C(F)F)c2)CC1 | inactive | inactive |  |  | 
13 | O=C1NC(=O)C(=Cc2ccc(C(=O)NC3CCN(c4cc([N+](=O)[O-])ccn4)CC3)cc2)C(=O)N1 | inactive | inactive |  |  | 
14 | O=C1NC(=O)C(=Cc2ccc(OC3CCN(C(=O)c4ccc(Cl)cn4)CC3)cc2)C(=O)N1 | inactive | inactive |  |  | 
